Experimental data as given in ChEMBL document CHEMBL1122701, “Antiestrogens. 2. Structure-activity studies in a series of 3-aroyl-2-arylbenzo[b]thiophene derivatives leading to [6-hydroxy-2-(4-hydroxyphenyl)benzo[b]thien-3-yl] [4-[2-(1-piperidinyl)ethoxy]-phenyl]methanone hydrochloride (LY156758), a remarkably effective estrogen antagonist with only minimal …” (1984).
Where “and” joins values, the source holds several entries; their conditions need not be identical. Identical values can stand only once.

Columns and labels:
[1] = species: Rattus norvegicus; test: The compound was tested for uterotropic activity in immature rats(Dosage 0.1 ug); format: functional
Procedure, shortened: (§1)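 Holtzman rats, immature (19-20 days, 40-45 g), in groups of six. Compound given subcutaneously in corn oil as a daily per-rat dose for 3 days. Rats killed on day 4 and uterine wet weight recorded to the nearest 0.1 mg.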

[2] = species: Rattus norvegicus; test: The compound was tested for uterotropic activity in immature rats(Dosage 1000 ug); format: functional; procedure, shortened: as §1
[3] = species: Rattus norvegicus; test: The compound was tested for uterotropic activity in immature rats(Dosage 100 ug); format: functional; procedure, shortened: as §1
[4] = species: Rattus norvegicus; test: The compound was tested for uterotropic activity in immature rats(Dosage 10 ug); format: functional; procedure, shortened: as §1
[5] = species: Rattus norvegicus; test: The compound was tested for anti-uterotrophic activity in immature rats(Dosage 100 ug); format: functional
Procedure, shortened: (§2)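 Holtzman rats, immature (19-20 days, 40-45 g), in groups of six. Each rat received estradiol 1 µg/day sc in corn oil plus compound sc in corn oil as a daily per-rat dose, for 3 days. Rats killed on day 4. Inhibition of estradiol-driven uterine wet weight (weighed to 0.1 mg).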

[6] = species: Rattus norvegicus; test: The compound was tested for uterotropic activity in immature rats(Dosage 1 ug); format: functional; procedure, shortened: as §1
[7] = species: Rattus norvegicus; test: The compound was tested for anti-uterotrophic activity in immature rats(Dosage 10 microg); format: functional; procedure, shortened: as §2
[8] = species: Rattus norvegicus; test: The compound was tested for anti-uterotrophic activity in immature rats(Dosage 1000 ug); format: functional; procedure, shortened: as §2
[9] = species: Rattus norvegicus; test: The compound was tested for anti-uterotrophic activity in immature rats(Dosage 1 ug); format: functional; procedure, shortened: as §2
[10] = tested on: Rattus norvegicus; test: The compound was tested for the % change of tumor area at 10 mg/kg dose after peroral administration (experiment-2); conditions: route oral
[11] = tested on: Rattus norvegicus; test: The compound was tested for the progression of no of tumors at 10 mg/kg dose after peroral administration (experiment-2); format: functional; conditions: route oral
Procedure, shortened: (§3)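 DMBA-induced mammary tumors in female Sprague-Dawley rats. Compound given orally twice daily in PEG-400:water (1:1) for 21 days; controls received vehicle alone. Tumors measured by caliper at start and weekly; area is largest × smallest diameter. Tumors scored as complete or partial remission, no change or progression. Mean ± SE.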

[12] = tested on: Rattus norvegicus; test: The compound was tested for no of tumors with complete remission at 10 mg/kg dose after peroral administration (experiment-2); format: functional; conditions: route oral; procedure, shortened: as §3
[13] = tested on: Rattus norvegicus; test: The compound was tested for no of tumors with partial remission at 10 mg/kg dose after peroral administration (experiment-2); format: functional; conditions: route oral; procedure, shortened: as §3
[14] = tested on: Rattus norvegicus; test: The compound was tested for no of tumors without change at 1 mg/kg dose after peroral administration (experiment-I); format: functional; conditions: route oral; procedure, shortened: as §3
[15] = tested on: Rattus norvegicus; test: The compound was tested for the progression of no of tumors at 10 mg/kg dose after peroral administration (experiment-I); format: functional; conditions: route oral; procedure, shortened: as §3
[16] = tested on: Rattus norvegicus; test: The compound was tested for the no of tumors at 10 mg/kg dose start of the experiment after peroral administration (experiment-I); format: functional; conditions: route oral; procedure, shortened: as §3
[17] = tested on: Rattus norvegicus; test: The compound was tested for the no of tumors at 1 mg/kg dose finish of the experiment after peroral administration (experiment-I); format: functional; conditions: route oral; procedure, shortened: as §3
[18] = tested on: Rattus norvegicus; test: The compound was tested for the no of tumors at 1 mg/kg dose start of the experiment after peroral administration (experiment-I); format: functional; conditions: route oral; procedure, shortened: as §3
[19] = tested on: Rattus norvegicus; test: The compound was tested for the progression of no of tumors at 1 mg/kg dose after peroral administration (experiment-I); format: functional; conditions: route oral; procedure, shortened: as §3
[20] = tested on: Rattus norvegicus; test: The compound was tested for no of tumors without change at 10 mg/kg dose after peroral administration (experiment-2); format: functional; conditions: route oral; procedure, shortened: as §3
[21] = tested on: Rattus norvegicus; test: The compound was tested for the % change of tumor area at 1 mg/kg dose after peroral administration (experiment-I); format: functional; conditions: route oral; procedure, shortened: as §3
[22] = tested on: Rattus norvegicus; test: The compound was tested for the growth of mammary tumors in rats at 1 mg/kg dose after peroral administration at the end of the exp-1; format: functional; conditions: route oral; procedure, shortened: as §3
[23] = tested on: Rattus norvegicus; test: The compound was tested for no of tumors without change at 10 mg/kg dose after peroral administration (experiment-I); format: functional; conditions: route oral; procedure, shortened: as §3
[24] = tested on: Rattus norvegicus; test: The compound was tested for no of tumors with complete remission at 1 mg/kg dose after peroral administration (experiment-I); format: functional; conditions: route oral; procedure, shortened: as §3
[25] = tested on: Rattus norvegicus; test: The compound was tested for no of tumors with complete remission at 10 mg/kg dose after peroral administration (experiment-I); format: functional; conditions: route oral; procedure, shortened: as §3
[26] = tested on: Rattus norvegicus; test: The compound was tested for the no of tumors at 10 mg/kg dose finish of the experiment after peroral administration (experiment-2); format: functional; conditions: route oral; procedure, shortened: as §3
[27] = tested on: Rattus norvegicus; test: The compound was tested for no of tumors with partial remission at 1 mg/kg dose after peroral administration (experiment-I); format: functional; conditions: route oral; procedure, shortened: as §3
[28] = tested on: Rattus norvegicus; test: The compound was tested for no of tumors with partial remission at 10 mg/kg dose after peroral administration (experiment-I); format: functional; conditions: route oral; procedure, shortened: as §3
[29] = tested on: Rattus norvegicus; test: The compound was tested for the no of tumors at 10 mg/kg dose start of the experiment after peroral administration (experiment-2); format: functional; conditions: route oral; procedure, shortened: as §3
[30] = tested on: Rattus norvegicus; test: The compound was tested for the no of tumors at 10 mg/kg dose finish of the experiment after peroral administration (experiment-I); format: functional; conditions: route oral; procedure, shortened: as §3
[31] = tested on: Rattus norvegicus; test: The compound was tested for serum prolactin level in rats at 10 mg/kg dose after peroral administration; format: functional, organism-based; design: dose 10 mg/kg
[32] = tested on: Rattus norvegicus; test: The compound was tested for the growth of tumors at 10 mg/kg dose start of the experiment after peroral administration (experiment-2); format: functional; conditions: route oral; procedure, shortened: as §3
[33] = tested on: Rattus norvegicus; test: The compound was tested for the growth of mammary tumors in rats at 10 mg/kg dose after peroral administration at the end of the exp-2; format: functional; conditions: route oral; procedure, shortened: as §3
[34] = tested on: Rattus norvegicus; test: The compound was tested for the growth of tumors at 10 mg/kg dose finish of the experiment after peroral administration (experiment-2); format: functional; conditions: route oral; procedure, shortened: as §3
[35] = tested on: Rattus norvegicus; test: The compound was tested for serum prolactin level in rats at 1 mg/kg dose after peroral administration; format: functional, organism-based; design: dose 1 mg/kg
[36] = tested on: Rattus norvegicus; test: The compound was tested for serum prolactin level in rats at 1 mg/kg dose after peroral administration exp1; format: functional, organism-based; design: dose 1 mg/kg
[37] = tested on: Rattus norvegicus; test: The compound was tested for serum LH level in rats at 1 mg/kg dose after peroral administration; format: functional, organism-based; design: dose 1 mg/kg

## C[C@]12CC[C@@H]3c4ccc(O)cc4CC[C@H]3[C@@H]1CC[C@@H]2O [ESTRADIOL]
[1]
  Mean uterine weight: 82.3 mg

## O=C(c1ccc(OCCN2CCCCC2)cc1)c1c(-c2ccc(O)cc2)sc2cc(O)ccc12 [RALOXIFENE]
[2]
  Mean uterine weight: 35.4 mg
[3]
  Mean uterine weight: 42.7 mg
[4]
  Mean uterine weight: 42.2 mg
[5]
  Mean uterine weight: 32.5 mg
[6]
  Mean uterine weight: 48.6 mg
[7]
  Mean uterine weight: 36.7 mg
[8]
  Mean uterine weight: 28.9 mg
[9]
  Mean uterine weight: 48.7 mg

## Cl.O=C(c1ccc(OCCN2CCCCC2)cc1)c1c(-c2ccc(O)cc2)sc2cc(O)ccc12 [RALOXIFENE HYDROCHLORIDE]
[10]
  % change tumor area: 417%
[11]
  No. of tumours: 2
[12]
  No. of tumours: 4
[13]
  No. of tumours: 2
[14]
  No. of tumours: 4
[15]
  No. of tumours: 4
[16]
  No. of tumours: 9
[17]
  No. of tumours: 9
[18]
  No. of tumours: 9
[19]
  No. of tumours: 2
[20]
  No. of tumours: 1
[21]
  % change tumor area: 132% and 378%
[22]
  Tumor area: 33.3 mm**2 and <77.3 mm**2
[23]
  No. of tumours: 2
[24]
  No. of tumours: 1
[25]
  No. of tumours: 1
[26]
  No. of tumours: 5
[27]
  No. of tumours: 2
[28]
  No. of tumours: 2
[29]
  No. of tumours: 9
[30]
  No. of tumours: 13

## CC/C(=C(\c1ccccc1)c1ccc(OCCN(C)C)cc1)c1ccccc1 [TAMOXIFEN]
[10]
  % change tumor area: 7
[11]
  No. of tumours: 3
[2]
  Mean uterine weight: 70.1 mg
[3]
  Mean uterine weight: 65.6 mg
[12]
  No. of tumours: 3
[13]
  No. of tumours: 3
[31]
  Serum prolactin level: 0.000126 mg/mL
[32]
  No. of tumours: 11
[4]
  Mean uterine weight: 64.8 mg
[33]
  Tumor area: 43.4 mm**2 and <46.4 mm**2
[5]
  Mean uterine weight: 72.1 mg
[20]
  No. of tumours: 2
[6]
  Mean uterine weight: 38.9 mg
[7]
  Mean uterine weight: 62.1 mg
[8]
  Mean uterine weight: 74.1 mg
[34]
  No. of tumours: 7
[9]
  Mean uterine weight: 64.1 mg

## CCN(CC)CCOc1ccc(C(=O)c2c(-c3ccc(O)cc3)sc3cc(O)ccc23)cc1
[2]
  Mean uterine weight: 66.5 mg
[3]
  Mean uterine weight: 67.6 mg
[4]
  Mean uterine weight: 53.6 mg
[5]
  Mean uterine weight: 66.4 mg
[6]
  Mean uterine weight: 45.4 mg
[7]
  Mean uterine weight: 61.3 mg
[8]
  Mean uterine weight: 66 mg
[9]
  Mean uterine weight: 56.2 mg

## O=C(c1ccc(OCCN2CCCCCC2)cc1)c1c(-c2ccc(O)cc2)sc2cc(O)ccc12
[2]
  Mean uterine weight: 40.1 mg
[3]
  Mean uterine weight: 43.9 mg
[4]
  Mean uterine weight: 46.6 mg
[5]
  Mean uterine weight: 39.7 mg
[6]
  Mean uterine weight: 52.7 mg
[7]
  Mean uterine weight: 52.7 mg
[8]
  Mean uterine weight: 36.7 mg
[9]
  Mean uterine weight: 56.3 mg

## O=C(c1ccc(OCCN2CCCC2)cc1)c1c(-c2ccc(O)cc2)sc2cc(O)ccc12 [LY-117018]
[2]
  Mean uterine weight: 40.7 mg
[3]
  Mean uterine weight: 43.9 mg
[4]
  Mean uterine weight: 46.6 mg
[5]
  Mean uterine weight: 42.7 mg
[6]
  Mean uterine weight: 55.1 mg
[7]
  Mean uterine weight: 44.5 mg
[8]
  Mean uterine weight: 36.1 mg
[9]
  Mean uterine weight: 61.7 mg

## CC(C)N(CCOc1ccc(C(=O)c2c(-c3ccc(O)cc3)sc3cc(O)ccc23)cc1)C(C)C
[2]
  Mean uterine weight: 60.4 mg
[3]
  Mean uterine weight: 62.1 mg
[4]
  Mean uterine weight: 50 mg
[5]
  Mean uterine weight: 69.5 mg
[6]
  Mean uterine weight: 37.3 mg
[7]
  Mean uterine weight: 58.7 mg
[8]
  Mean uterine weight: 70.2 mg
[9]
  Mean uterine weight: 60.1 mg

## CN(C)CCOc1ccc(C(=O)c2c(-c3ccc(O)cc3)sc3cc(O)ccc23)cc1
[2]
  Mean uterine weight: 71.5 mg
[3]
  Mean uterine weight: 66 mg
[4]
  Mean uterine weight: 55 mg
[5]
  Mean uterine weight: 64.7 mg
[6]
  Mean uterine weight: 44.6 mg
[7]
  Mean uterine weight: 54.3 mg
[8]
  Mean uterine weight: 70.8 mg
[9]
  Mean uterine weight: 54.7 mg

## O=C(c1ccc(OCCN2CCCCC2)cc1)c1c(-c2ccc(O)cc2)sc2cc(O)ccc12
[35]
  Serum prolactin level: 7.24e-05 mg/mL
[31]
  Serum prolactin level: 0.000711 mg/mL
[36]
  Serum prolactin level: 0.000204 mg/mL
[37]
  Serum LH level: 3.08e-05 mg/mL and 2.77e-05 mg/mL
